Series [1] concerns TRPC4:C4. Particulars: read-out: TRPC4:C4 IC50; cited from earlier work.
Series [2] concerns TRPC5:C5. Particulars: read-out: TRPC5:C5 IC50; cited from earlier work.
In series [3] the target is T1, TRPC5-SYFP2 (Homo sapiens, UniProt Q9UL62).
T1 sequence (Q9UL62 1-973): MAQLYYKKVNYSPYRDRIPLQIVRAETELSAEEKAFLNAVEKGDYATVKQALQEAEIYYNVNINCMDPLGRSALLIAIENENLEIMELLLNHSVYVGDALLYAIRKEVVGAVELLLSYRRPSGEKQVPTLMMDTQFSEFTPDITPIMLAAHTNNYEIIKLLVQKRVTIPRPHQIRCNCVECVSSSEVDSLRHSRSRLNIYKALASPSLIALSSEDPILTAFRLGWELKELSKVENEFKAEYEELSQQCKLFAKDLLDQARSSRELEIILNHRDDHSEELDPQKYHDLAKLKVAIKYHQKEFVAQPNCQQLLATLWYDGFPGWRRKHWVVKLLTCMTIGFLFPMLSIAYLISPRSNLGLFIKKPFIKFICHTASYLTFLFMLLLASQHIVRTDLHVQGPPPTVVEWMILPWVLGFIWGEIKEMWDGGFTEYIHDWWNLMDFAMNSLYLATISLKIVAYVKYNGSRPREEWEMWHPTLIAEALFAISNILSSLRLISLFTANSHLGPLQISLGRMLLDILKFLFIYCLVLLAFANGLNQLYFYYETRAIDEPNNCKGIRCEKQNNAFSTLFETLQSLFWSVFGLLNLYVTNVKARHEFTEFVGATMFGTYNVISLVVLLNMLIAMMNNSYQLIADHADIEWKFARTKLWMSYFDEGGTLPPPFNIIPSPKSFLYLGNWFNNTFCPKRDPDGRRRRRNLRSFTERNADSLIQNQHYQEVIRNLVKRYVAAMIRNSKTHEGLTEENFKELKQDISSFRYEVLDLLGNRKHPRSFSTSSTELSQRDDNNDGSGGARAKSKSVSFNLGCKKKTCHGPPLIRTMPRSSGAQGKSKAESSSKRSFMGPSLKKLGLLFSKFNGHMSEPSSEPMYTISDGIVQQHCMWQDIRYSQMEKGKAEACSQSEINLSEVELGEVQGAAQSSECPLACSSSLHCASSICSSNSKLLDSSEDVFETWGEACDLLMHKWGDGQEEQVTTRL
Put plainly: Competition photoaffinity labelling. Type of series: binding. The settings on record: Pico145 10 μM pre-treatment; 300 nM Pico145-DAAlk 5. Summed up:
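Tetracycline-induced (1 μg ml−1, 24 h) cells in SBS pre-treated 30 min at 37 °C with test compound or DMSO, then 30 min at 37 °C with 300 nM diazirine-alkyne probe plus competitor. Streptavidin-HRP/anti-GFP blots; biotin/GFP densitometry versus probe-only control; n = 3; one-way ANOVA, Dunnett.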

The target of series [4] is T2, TRPC4:C4 (Homo sapiens, UniProt Q9UBN4).
T2 sequence (Q9UBN4 1-893 isoform Q9UBN4-2): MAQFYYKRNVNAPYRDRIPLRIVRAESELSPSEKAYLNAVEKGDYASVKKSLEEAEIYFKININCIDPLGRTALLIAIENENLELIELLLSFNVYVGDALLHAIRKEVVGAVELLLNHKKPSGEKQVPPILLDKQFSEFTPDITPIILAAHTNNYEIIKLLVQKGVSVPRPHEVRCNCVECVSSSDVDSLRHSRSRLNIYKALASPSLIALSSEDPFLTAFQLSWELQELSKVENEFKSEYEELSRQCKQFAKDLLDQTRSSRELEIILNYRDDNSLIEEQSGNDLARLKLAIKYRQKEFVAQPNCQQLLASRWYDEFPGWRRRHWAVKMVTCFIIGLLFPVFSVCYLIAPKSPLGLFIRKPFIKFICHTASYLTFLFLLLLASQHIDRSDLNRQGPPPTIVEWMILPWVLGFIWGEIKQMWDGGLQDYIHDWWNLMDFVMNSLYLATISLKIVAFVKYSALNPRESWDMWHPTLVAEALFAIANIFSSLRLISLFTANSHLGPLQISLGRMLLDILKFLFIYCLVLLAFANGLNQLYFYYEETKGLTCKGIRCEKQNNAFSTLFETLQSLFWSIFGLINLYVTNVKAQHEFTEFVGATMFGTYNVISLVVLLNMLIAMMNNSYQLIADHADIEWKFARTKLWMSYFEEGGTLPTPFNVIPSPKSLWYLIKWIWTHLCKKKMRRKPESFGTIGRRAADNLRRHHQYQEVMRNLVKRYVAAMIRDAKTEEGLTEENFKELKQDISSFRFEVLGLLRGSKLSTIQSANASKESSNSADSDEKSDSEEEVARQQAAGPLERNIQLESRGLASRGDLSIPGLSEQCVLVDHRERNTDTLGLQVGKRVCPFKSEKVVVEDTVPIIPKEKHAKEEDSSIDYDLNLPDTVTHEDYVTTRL
The settings on record: read-out: TRPC4:C4 IC50; 10 nM EA was used as activator; cited from earlier work.

The target in series [5] is TRPC4-C1 (Homo sapiens, UniProt P48995+Q9UBN4). The settings on record: read-out: TRPC4-C1 IC50; 10 nM EA was used as activator; cited from earlier work.
The conditions of series [6]: cited from earlier work.

Entries after “also recorded” stand apart in the source; their conditions may differ.

The values below come from article PMC10655067 (RSC Chemical Biology, 2020).

A word on the IC50: it is the midpoint of a concentration-inhibition curve.

Chain of TRPC4-C1 (P48995 whole entry, one chain of several): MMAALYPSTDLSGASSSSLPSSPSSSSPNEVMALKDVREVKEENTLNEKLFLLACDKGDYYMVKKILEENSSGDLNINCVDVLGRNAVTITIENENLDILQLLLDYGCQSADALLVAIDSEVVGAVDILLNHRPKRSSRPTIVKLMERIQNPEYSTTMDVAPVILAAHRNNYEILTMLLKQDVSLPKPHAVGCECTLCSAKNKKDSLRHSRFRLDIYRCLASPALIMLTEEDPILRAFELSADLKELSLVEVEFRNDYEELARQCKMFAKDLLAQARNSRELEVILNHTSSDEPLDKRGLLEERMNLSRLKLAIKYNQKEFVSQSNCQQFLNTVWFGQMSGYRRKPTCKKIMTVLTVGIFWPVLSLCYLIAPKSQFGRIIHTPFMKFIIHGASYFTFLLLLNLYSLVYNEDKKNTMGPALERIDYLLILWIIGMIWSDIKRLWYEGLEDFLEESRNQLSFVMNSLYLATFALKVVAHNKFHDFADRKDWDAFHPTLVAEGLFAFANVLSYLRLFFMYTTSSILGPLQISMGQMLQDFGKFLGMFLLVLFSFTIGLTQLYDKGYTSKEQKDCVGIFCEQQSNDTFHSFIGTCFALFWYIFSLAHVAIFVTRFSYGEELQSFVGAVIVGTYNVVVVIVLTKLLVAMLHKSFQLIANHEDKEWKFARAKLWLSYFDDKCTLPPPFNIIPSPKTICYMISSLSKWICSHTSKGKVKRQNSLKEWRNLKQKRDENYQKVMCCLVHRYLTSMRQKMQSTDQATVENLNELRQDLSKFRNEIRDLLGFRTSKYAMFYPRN

Turning to `O=C1CN(c2cn[nH]c(=O)c2Cl)CCN1Cc1ccccc1C(F)(F)F` [GFB-8438], the half-inhibitory concentration (IC50) in series [1] is 290 nM; in series [2], 180 to 280 nM.
Consider `Cn1c(=O)n(CCCO)c(=O)c2c1nc(Oc1cccc(OC(F)(F)F)c1)n2Cc1ccc(Cl)cc1` [Pico145 1], for which the “Effect on TRPC5 photoaffinity labelling with Pico145-DAAlk 5” value in series [3] was “inhibition of TRPC5 labelling; also recorded: inhibits photoaffinity labelling”. For the same compound, the results for the IC50 in series [4] and in series [5] were 0.35 nM and 0.03 nM, respectively. Further, the Oral bioavailability result in series [6] is “orally bioavailable”.
